# Measured values from ChEMBL document CHEMBL1165965, “Synthesis and structure-activity relationships of 1,2,3,4-tetrahydropyrido[2,3-b]pyrazines as potent and selective inhibitors of the anaplastic lymphoma kinase” (Bioorg Med Chem, 2010).
# Key:
# [1] = molecular target: Tyrosine-protein kinase JAK1 (Homo sapiens) (UniProt P23458); test: Inhibition of JAK1 JH2 pseudokinase domain at 1 uM
# Summary of the method: (§1)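 Single-concentration screen on the Ambit KINOMEscan platform, run against a panel of 250–400 kinases. Per-kinase inhibition was also summarized as S(90), the fraction of kinases inhibited by more than 90%.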
# [2] = molecular target: Tyrosine-protein kinase JAK2 (Homo sapiens) (UniProt O60674); test: Inhibition of JAK2 JH1 catalytic domain at 1 uM; summary of the method: as §1
# [3] = molecular target: T1, Serine/threonine-protein kinase STK11 (Homo sapiens) (UniProt Q15831); test: Inhibition of LKB1 at 1 uM; summary of the method: as §1
# T1 sequence (whole entry): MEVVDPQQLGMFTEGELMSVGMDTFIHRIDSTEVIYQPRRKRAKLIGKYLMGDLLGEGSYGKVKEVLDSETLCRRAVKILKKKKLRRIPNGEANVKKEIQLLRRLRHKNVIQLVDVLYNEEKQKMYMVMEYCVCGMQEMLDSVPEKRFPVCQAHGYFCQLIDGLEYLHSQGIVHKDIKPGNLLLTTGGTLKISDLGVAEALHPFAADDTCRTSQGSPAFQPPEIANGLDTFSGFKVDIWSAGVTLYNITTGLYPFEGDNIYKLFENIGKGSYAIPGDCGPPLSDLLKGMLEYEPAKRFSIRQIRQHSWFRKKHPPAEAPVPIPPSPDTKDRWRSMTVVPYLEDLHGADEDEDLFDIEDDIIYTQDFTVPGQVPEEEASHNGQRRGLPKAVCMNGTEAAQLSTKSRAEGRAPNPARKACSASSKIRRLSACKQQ
# [4] = molecular target: Serine/threonine-protein kinase MARK1 (Homo sapiens) (UniProt Q9P0L2); test: Inhibition of MARK1 at 1 uM
# Summary of the method: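 Kinase-panel screen using KINOMEscan technology, with 250–400 kinases per panel. Each compound was tested at a single concentration, and inhibition of each kinase was recorded. Selectivity was summarised as S(90), the fraction of kinases inhibited by more than 90%.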
# [5] = molecular target: Phosphatidylinositol 4-kinase beta (Homo sapiens) (UniProt Q9UBF8); test: Inhibition of PIK4CB at 1 uM
# [6] = molecular target: Phosphatidylinositol 4-phosphate 5-kinase type-1 alpha (Homo sapiens) (UniProt Q99755); test: Inhibition of PIP5K1A at 1 uM
# Phosphatidylinositol 4-phosphate 5-kinase type-1 alpha (Homo sapiens), sequence (Q99755 whole entry): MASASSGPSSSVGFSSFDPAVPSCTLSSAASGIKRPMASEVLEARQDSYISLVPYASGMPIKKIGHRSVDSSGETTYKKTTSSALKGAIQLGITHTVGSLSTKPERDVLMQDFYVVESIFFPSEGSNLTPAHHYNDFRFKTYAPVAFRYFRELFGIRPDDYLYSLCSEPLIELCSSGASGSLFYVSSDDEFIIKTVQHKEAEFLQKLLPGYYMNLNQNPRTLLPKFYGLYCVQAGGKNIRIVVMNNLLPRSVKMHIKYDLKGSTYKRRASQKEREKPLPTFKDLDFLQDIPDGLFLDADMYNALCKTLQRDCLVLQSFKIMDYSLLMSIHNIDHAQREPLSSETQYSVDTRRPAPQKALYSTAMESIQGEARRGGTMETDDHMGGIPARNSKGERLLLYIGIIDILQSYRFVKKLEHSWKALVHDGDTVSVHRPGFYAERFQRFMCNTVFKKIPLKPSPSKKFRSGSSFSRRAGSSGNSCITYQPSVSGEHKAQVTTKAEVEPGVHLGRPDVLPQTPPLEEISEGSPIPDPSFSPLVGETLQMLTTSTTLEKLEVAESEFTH
# [7] = molecular target: Serine/threonine-protein kinase PLK1 (Homo sapiens) (UniProt P53350); test: Inhibition of PLK1 at 1 uM
# [8] = molecular target: Serine/threonine-protein kinase PLK3 (Homo sapiens) (UniProt Q9H4B4); test: Inhibition of PLK3 at 1 uM
# Serine/threonine-protein kinase PLK3 (Homo sapiens), sequence (Q9H4B4 whole entry, looked up): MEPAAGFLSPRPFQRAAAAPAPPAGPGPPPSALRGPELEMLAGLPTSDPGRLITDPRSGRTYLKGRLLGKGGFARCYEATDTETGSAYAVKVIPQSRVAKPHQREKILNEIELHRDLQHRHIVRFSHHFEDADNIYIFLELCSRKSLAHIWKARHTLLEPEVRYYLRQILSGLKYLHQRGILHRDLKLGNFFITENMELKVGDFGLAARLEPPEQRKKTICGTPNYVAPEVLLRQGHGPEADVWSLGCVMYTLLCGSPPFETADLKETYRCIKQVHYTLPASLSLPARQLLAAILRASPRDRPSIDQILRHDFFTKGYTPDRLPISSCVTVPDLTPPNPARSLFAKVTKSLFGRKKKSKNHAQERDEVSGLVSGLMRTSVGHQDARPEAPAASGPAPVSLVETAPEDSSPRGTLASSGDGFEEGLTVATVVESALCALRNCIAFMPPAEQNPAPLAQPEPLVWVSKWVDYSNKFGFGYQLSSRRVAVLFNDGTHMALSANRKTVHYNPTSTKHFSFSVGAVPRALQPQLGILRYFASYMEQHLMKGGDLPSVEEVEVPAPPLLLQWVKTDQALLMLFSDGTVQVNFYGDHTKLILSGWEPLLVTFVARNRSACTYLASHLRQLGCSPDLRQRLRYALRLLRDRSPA
# [9] = molecular target: Protein kinase C delta type (Homo sapiens) (UniProt Q05655); test: Inhibition of PRKCD at 1 uM
# [10] = molecular target: Serine/threonine-protein kinase RIO2 (Homo sapiens) (UniProt Q9BVS4); test: Inhibition of RIOK2 at 1 uM
# [11] = molecular target: BDNF/NT-3 growth factors receptor (Homo sapiens) (UniProt Q16620); test: Inhibition of TRKB at 1 uM; summary of the method: as §1
# BDNF/NT-3 growth factors receptor (Homo sapiens), sequence (Q16620 32-822 limits assumed): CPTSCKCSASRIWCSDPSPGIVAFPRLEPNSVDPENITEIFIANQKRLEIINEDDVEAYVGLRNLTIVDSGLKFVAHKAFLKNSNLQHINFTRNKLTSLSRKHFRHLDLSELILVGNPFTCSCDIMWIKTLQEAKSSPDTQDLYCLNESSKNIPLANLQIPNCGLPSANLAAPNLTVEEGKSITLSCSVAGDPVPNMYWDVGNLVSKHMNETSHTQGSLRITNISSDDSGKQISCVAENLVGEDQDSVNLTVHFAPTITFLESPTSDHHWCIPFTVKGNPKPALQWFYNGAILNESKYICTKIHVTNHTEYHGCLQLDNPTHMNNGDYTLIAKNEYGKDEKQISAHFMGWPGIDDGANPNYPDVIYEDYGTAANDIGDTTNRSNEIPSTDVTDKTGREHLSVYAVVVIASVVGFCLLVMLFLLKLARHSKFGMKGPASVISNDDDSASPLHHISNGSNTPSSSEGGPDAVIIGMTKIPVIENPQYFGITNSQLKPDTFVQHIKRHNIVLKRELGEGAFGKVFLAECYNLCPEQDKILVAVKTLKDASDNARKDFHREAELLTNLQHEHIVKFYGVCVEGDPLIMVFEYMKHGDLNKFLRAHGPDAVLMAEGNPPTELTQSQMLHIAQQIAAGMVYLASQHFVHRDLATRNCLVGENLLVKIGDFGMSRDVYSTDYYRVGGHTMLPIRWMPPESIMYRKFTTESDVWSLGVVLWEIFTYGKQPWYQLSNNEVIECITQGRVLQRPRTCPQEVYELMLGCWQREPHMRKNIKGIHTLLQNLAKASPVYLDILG
# [12] = molecular target: T2, Tyrosine-protein kinase TXK (Homo sapiens) (UniProt P42681); test: Inhibition of TXK at 1 uM
# T2 sequence (whole entry): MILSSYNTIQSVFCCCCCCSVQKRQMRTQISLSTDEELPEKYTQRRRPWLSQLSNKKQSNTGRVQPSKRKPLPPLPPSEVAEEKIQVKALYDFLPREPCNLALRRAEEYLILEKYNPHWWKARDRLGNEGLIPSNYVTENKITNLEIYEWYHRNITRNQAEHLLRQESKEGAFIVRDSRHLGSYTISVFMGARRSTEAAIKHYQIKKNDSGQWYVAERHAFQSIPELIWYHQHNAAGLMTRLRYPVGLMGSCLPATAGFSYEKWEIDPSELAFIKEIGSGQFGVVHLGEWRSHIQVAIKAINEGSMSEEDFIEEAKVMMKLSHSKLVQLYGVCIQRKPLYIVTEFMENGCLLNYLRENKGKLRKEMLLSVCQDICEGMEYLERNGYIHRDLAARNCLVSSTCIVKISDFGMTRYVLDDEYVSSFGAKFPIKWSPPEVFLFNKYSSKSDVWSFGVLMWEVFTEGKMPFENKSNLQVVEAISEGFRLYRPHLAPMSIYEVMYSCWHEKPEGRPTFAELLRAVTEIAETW
# [13] = molecular target: Wee1-like protein kinase 2 (Homo sapiens) (UniProt P0C1S8); test: Inhibition of WEE2 at 1 uM
# Wee1-like protein kinase 2 (Homo sapiens), sequence (P0C1S8 whole entry, looked up): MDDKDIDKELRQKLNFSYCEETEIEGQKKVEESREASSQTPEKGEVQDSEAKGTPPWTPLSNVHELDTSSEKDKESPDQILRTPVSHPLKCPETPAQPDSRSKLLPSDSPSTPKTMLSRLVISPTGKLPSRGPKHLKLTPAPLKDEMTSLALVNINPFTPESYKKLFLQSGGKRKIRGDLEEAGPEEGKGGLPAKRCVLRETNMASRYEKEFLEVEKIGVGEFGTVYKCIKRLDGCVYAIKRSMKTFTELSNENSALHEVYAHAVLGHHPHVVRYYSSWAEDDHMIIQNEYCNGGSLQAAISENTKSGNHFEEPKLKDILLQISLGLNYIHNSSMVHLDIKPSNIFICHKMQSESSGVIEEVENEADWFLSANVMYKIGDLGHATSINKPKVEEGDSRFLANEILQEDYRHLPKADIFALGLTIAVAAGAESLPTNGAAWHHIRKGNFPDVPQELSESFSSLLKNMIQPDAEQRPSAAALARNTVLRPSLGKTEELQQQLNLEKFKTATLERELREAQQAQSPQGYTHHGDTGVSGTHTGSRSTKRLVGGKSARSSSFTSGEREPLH
# [14] = molecular target: Mitogen-activated protein kinase kinase kinase 20 (Homo sapiens) (UniProt Q9NYL2); test: Inhibition of ZAK at 1 uM
# Mitogen-activated protein kinase kinase kinase 20 (Homo sapiens), sequence (Q9NYL2 2-800 limits assumed): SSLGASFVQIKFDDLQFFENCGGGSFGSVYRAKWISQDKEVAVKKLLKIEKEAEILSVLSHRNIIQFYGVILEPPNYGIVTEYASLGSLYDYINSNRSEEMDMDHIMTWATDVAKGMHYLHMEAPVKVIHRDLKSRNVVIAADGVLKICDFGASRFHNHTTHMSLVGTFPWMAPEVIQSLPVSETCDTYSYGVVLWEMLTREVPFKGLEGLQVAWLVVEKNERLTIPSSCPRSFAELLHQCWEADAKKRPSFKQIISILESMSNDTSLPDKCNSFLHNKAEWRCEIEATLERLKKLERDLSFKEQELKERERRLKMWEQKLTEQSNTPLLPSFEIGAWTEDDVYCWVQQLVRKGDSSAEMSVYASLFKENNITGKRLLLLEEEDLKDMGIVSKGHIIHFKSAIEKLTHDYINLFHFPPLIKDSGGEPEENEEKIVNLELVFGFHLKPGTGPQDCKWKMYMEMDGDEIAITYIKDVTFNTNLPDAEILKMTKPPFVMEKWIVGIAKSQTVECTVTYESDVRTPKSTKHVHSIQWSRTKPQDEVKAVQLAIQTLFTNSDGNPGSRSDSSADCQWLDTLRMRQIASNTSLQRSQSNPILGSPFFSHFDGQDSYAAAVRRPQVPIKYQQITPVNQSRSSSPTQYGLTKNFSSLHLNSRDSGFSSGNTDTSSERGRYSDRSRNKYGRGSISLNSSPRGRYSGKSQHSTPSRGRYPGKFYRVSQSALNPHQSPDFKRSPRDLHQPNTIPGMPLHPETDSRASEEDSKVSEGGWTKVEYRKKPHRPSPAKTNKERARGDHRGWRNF
# [15] = molecular target: Bone morphogenetic protein receptor type-1A (Homo sapiens) (UniProt P36894); test: Inhibition of BMPR1A at 1 uM
# Summary of the method: (§2)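 Ambit KINOMEscan screen at a single concentration across a 250–400 kinase panel, recorded as percent inhibition. Selectivity was expressed as S(90), the fraction of kinases inhibited >90%.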
# [16] = molecular target: Calcium/calmodulin-dependent protein kinase type II subunit alpha (Homo sapiens) (UniProt Q9UQM7); test: Inhibition of CAMK2A at 1 uM; summary of the method: as §2
# Calcium/calmodulin-dependent protein kinase type II subunit alpha (Homo sapiens), sequence (Q9UQM7 whole entry): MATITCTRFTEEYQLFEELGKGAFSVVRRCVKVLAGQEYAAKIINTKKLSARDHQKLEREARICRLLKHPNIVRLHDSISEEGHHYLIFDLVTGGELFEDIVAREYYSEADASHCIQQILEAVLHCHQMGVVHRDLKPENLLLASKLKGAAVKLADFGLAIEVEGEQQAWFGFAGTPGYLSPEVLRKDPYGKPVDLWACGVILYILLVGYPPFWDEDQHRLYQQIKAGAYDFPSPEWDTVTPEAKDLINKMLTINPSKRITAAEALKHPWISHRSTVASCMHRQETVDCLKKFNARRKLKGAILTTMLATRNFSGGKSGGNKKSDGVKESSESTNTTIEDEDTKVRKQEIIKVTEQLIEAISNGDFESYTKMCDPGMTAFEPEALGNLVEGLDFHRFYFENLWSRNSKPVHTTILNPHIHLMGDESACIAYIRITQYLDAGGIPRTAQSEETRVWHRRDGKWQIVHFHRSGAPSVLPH
# [17] = molecular target: Calcium/calmodulin-dependent protein kinase kinase 2 (Homo sapiens) (UniProt Q96RR4); test: Inhibition of CAMKK2 at 1 uM; summary of the method: as §2
# Calcium/calmodulin-dependent protein kinase kinase 2 (Homo sapiens), sequence (Q96RR4 2-588 limits assumed): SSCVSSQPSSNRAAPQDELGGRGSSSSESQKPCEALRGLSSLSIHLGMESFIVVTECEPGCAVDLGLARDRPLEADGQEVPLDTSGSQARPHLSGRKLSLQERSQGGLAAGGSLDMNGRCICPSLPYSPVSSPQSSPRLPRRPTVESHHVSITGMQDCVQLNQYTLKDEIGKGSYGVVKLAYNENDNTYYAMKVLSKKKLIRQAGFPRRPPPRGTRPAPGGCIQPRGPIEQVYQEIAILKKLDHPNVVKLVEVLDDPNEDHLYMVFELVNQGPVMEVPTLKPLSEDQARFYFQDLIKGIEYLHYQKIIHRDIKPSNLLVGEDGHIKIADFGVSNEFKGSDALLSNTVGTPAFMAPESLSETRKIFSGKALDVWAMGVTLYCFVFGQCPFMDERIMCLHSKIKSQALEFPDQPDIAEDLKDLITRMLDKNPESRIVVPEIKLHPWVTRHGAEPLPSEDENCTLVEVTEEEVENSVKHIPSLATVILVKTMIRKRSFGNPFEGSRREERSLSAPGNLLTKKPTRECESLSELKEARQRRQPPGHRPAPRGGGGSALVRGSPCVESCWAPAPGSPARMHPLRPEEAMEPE
# [18] = molecular target: T3, Serine/threonine-protein kinase Chk1 (Homo sapiens) (UniProt O14757); test: Inhibition of CHEK1 at 1 uM
# T3 sequence (whole entry): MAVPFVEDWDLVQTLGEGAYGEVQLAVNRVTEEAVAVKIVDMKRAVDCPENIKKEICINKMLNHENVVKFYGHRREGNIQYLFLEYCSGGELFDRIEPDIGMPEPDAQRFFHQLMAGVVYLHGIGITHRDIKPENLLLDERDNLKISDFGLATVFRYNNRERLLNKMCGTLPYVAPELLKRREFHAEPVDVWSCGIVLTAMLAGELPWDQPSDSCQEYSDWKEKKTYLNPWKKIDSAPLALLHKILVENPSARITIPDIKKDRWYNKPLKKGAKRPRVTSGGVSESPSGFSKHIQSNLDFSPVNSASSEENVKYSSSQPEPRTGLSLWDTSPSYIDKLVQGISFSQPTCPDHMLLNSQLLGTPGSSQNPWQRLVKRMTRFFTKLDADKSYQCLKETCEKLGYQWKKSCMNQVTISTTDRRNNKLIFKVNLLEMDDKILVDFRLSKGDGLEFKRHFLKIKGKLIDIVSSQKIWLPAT
# [19] = molecular target: Casein kinase II subunit alpha (Homo sapiens) (UniProt P68400); test: Inhibition of CSNK2A1 at 1 uM
# Casein kinase II subunit alpha (Homo sapiens), sequence (P68400 whole entry, looked up): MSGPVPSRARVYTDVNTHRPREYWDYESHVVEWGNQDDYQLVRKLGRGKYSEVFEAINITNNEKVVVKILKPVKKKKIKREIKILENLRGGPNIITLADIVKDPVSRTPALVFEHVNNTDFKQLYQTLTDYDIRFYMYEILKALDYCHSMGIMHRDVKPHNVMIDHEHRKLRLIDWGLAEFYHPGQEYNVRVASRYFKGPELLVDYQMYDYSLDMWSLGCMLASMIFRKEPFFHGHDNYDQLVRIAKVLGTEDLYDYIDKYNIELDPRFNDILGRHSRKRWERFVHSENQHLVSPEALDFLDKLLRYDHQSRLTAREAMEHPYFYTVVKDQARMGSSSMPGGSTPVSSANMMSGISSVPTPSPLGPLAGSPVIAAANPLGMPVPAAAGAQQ
# Summary of the method: (§3)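 Single-concentration screen using Ambit Bioscience KINOMEscan technology across a panel of 250–400 kinases. Per-kinase inhibition from this screen was summarized as S(90), the fraction of kinases inhibited by more than 90%.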
# [20] = test system: Epidermal growth factor receptor (Homo sapiens), P00533 [L861Q]; test: Inhibition of EGFR L861Q mutant at 1 uM; assay type: protein assay; summary of the method: as §3
# [21] = molecular target: cAMP-dependent protein kinase catalytic subunit alpha (Homo sapiens) (UniProt P17612); test: Inhibition of PKAC-alpha at 1 uM
smiles,measurement,setting,value
CN1CCN(c2ccc(-c3cnc4c(c3)N(Cc3cc(Cl)ccc3Cl)CCN4)cn2)CC1,inhibition,[1],< 50%
same,inhibition,[2],95%
same,inhibition,[3],< 50%
same,inhibition,[4],< 50%
same,inhibition,[5],< 50%
same,inhibition,[6],< 50%
same,inhibition,[7],< 50%
same,inhibition,[8],< 50%
same,inhibition,[9],< 50%
same,inhibition,[10],< 50%
same,inhibition,[11],72%
same,inhibition,[12],< 50%
same,inhibition,[13],< 50%
same,inhibition,[14],< 50%
same,inhibition,[15],< 50%
same,inhibition,[16],< 50%
same,inhibition,[17],< 50%
same,inhibition,[18],< 50%
same,inhibition,[19],< 50%
same,inhibition,[20],< 50%
same,inhibition,[21],< 50%
